{"source": "ChEMBL document CHEMBL3864137", "about": "“Design, Synthesis, and Pharmacological Evaluation of 2-(2,5-Dimethyl-5,6,7,8-tetrahydroquinolin-8-yl)-N-aryl Propanamides as Novel Smoothened (Smo) Antagonists” (J Med Chem, 2016)", "key": {"Medulloblastoma cell": {"system": "Medulloblastoma cell", "test": "Antiproliferative activity against mouse medulloblastoma cells isolated from Ptch+/- p53-/- mouse measured after 72 hrs by MTS assay", "format": "functional", "in_short": "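Medulloblastoma cells from Ptch+/-;p53-/- allografts in nude mice, minced and collagenase-digested, grown in Neurobasal A with B-27, EGF 20 ng/ml, bFGF 20 ng/ml, nonessential amino acids and N-acetyl cysteine 60 µg/ml. Seeded in 96-well plates, treated 72 h, viability read by MTS; mean ± SD.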"}, "[1]": {"molecular_target": "Protein smoothened (Homo sapiens) (UniProt Q99835)", "sequence (Q99835 whole entry)": "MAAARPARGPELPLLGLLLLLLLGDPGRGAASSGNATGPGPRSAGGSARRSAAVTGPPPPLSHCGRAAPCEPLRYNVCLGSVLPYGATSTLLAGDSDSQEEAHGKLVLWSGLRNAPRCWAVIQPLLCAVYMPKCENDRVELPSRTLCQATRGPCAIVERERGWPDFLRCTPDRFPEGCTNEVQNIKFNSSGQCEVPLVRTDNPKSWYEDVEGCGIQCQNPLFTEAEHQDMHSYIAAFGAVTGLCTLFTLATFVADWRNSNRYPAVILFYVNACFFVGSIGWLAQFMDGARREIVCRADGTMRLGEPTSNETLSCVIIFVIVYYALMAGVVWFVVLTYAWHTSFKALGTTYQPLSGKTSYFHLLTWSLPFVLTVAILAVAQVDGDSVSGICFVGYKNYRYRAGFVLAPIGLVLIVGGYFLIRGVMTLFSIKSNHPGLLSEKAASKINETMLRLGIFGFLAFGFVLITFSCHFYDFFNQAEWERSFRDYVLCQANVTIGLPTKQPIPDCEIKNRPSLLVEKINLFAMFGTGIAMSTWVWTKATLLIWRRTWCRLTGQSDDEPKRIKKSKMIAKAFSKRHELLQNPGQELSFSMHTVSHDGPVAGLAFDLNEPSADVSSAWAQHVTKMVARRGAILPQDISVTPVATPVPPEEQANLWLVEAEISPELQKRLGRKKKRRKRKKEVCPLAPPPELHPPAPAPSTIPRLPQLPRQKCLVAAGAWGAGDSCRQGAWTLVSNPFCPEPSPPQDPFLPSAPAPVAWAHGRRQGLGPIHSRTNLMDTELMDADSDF", "test": "Antagonist activity at wild-type Smo (unknown origin) expressed in mouse Shh Light2 cells assessed as suppression of Gli-mRNA expression measured after 36 hrs by dual luciferase reporter gene assay", "format": "cell-based", "settings": "in the assay text read “Gli-luciferase activity” for “Gli-mRNA expression”", "in_short": "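Light II cells transfected with wild-type Smo plasmid to drive Gli-luciferase, exposed to compound for 36 h, then harvested for dual luciferase reporter assay. Mean ± SD.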"}, "Protein smoothened": {"molecular_target": "Protein smoothened (Mus musculus, UniProt P56726)", "sequence (P56726 whole entry)": "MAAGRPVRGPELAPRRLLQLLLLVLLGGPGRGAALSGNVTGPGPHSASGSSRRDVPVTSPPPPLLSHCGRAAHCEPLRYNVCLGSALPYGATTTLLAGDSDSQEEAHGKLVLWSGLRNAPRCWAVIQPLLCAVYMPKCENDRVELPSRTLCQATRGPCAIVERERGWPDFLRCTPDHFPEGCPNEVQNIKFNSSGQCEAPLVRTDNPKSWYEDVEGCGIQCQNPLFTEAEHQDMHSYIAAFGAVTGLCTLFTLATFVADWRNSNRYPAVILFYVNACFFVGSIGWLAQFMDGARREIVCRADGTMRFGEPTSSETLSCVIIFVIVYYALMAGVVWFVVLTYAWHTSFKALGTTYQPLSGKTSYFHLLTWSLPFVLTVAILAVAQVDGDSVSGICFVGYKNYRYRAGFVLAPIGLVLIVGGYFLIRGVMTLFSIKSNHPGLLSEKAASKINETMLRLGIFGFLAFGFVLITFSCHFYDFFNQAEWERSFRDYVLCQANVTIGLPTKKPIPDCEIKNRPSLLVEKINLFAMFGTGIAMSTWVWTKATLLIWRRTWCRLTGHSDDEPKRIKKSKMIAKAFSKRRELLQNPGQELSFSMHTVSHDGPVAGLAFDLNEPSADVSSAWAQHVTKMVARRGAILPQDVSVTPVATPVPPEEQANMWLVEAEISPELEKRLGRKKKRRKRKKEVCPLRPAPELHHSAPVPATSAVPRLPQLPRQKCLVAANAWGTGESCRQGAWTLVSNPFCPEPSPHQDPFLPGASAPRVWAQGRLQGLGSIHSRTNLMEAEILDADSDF", "test": "Inhibition of Smo-mediated Hh signalling pathway in mouse Shh Light2 cells by Gli-luciferase reporter gene assay", "format": "cell-based", "in_short": "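Light II cells (NIH-3T3 stably carrying a Gli-responsive firefly luciferase reporter plus a Renilla luciferase vector), seeded in 96-well plates and treated. Firefly/Renilla activity in the lysates read by dual luciferase assay on a luminometer. IC50 is the mean ± SD of three separate experiments.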"}, "HEK293": {"system": "HEK293", "test": "Inhibition of TNF-alpha stimulated NFkappaB transactivation in HEK293 cells at 20 uM measured after 24 hrs by dual luciferase reporter gene assay", "format": "cell-based", "settings": "Homo sapiens", "in_short": "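HEK293 cells stimulated with TNF-α and treated for 24 h, then lysed for dual luciferase reporter analysis of NF-κB activity. Mean ± SD.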"}, "[2]": {"test": "Cytotoxicity against mouse L1210 cells by MTT assay", "format": "functional, cell-based"}, "LS174T": {"system": "LS174T", "test": "Inhibition of PGE2-stimulated TCF/LEF transactivation in human LS174T cells at 20 uM measured after 6 hrs by dual luciferase reporter gene assay", "format": "cell-based", "in_short": "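LS174T cells stimulated with PGE2 and treated for 6 h, then lysed for dual luciferase reporter analysis of TCF/LEF activity. Mean ± SD.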"}}, "note": "The source made the active and inactive calls. No cut-off for these calls is given here.", "data": [{"smiles": "CS(=O)(=O)c1ccc(C(=O)Nc2ccc(Cl)c(-c3ccccn3)c2)c(Cl)c1", "values": [{"measurement": "Activity", "setting": "Medulloblastoma cell", "value": "Dose-dependent effect"}, {"measurement": "inhibition", "setting": "[1]", "value": "Dose-dependent effect"}]}, {"smiles": "Cc1ccc2c(n1)[C@H]([C@@H](C)C(=O)Nc1ccc(Cl)c(-c3ccc(N4C[C@@H](C)O[C@@H](C)C4)cn3)c1)CC[C@H]2C", "values": [{"measurement": "IC50", "setting": "Protein smoothened", "value": "> 1000", "unit": "nM"}]}, {"smiles": "Cc1ccc(S(=O)(=O)/C=C/C#N)cc1", "values": [{"measurement": "inhibition", "setting": "HEK293", "value": "Active"}]}, {"smiles": "C[C@H]1[C@@H](O[C@@H](C#N)c2ccc(Br)cc2)O[C@@H]2O[C@@]3(C)CC[C@H]4[C@H](C)CC[C@@H]1[C@@]24OO3", "values": [{"measurement": "IC50", "setting": "[2]", "value": 10, "unit": "nM"}]}, {"smiles": "Cc1ccc2c(n1)[C@H]([C@@H](C)C(=O)Nc1ccc(Cl)c(-c3nc(C4CC4)no3)c1)CC[C@H]2C", "values": [{"measurement": "IC50", "setting": "Protein smoothened", "value": 220, "unit": "nM"}]}, {"smiles": "Cc1ccc2c(n1)[C@H]([C@@H](C)C(=O)Nc1cccc(-c3ccc(OC(F)(F)F)cc3)c1C)CC[C@H]2C", "values": [{"measurement": "IC50", "setting": "Protein smoothened", "value": 1000, "unit": "nM"}]}, {"smiles": "C[C@@H]1CC[C@@H]([C@@H](C)C(=O)Nc2ccc(Cl)c(-c3ccccn3)c2)[C@H]2Cc3c(c4ccccc4n3C)C[C@H]21", "values": [{"measurement": "IC50", "setting": "Protein smoothened", "value": 476, "unit": "nM"}]}, {"smiles": "C[C@@H]1CC[C@@H]([C@@H](C)C(=O)Nc2ccc(Cl)c(-c3ccccn3)c2)[C@H]2CC(=O)C=C[C@H]21", "values": [{"measurement": "IC50", "setting": "Protein smoothened", "value": "> 1000", "unit": "nM"}]}, {"smiles": "Cc1ccc2c(n1)[C@H]([C@@H](C)C(=O)Nc1ccc(Cl)c(-c3nc4ccccc4o3)c1)CC[C@H]2C", "values": [{"measurement": "IC50", "setting": "Protein smoothened", "value": 243, "unit": "nM"}]}, {"smiles": "Cc1ccc2c(n1)[C@H]([C@@H](C)C(=O)Nc1ccc(Cl)c(-c3nc4ccccc4s3)c1)CC[C@H]2C", "values": [{"measurement": "IC50", "setting": "Protein smoothened", "value": 282, "unit": "nM"}]}, {"smiles": "C[C@@H]1CC[C@@H]2[C@]34OO[C@](C)(CC[C@@H]13)OC4O[C@]2(C)C(=O)Nc1ccc(Cl)c(-c2ccccn2)c1", "note": "(some centres not stated)", "values": [{"measurement": "IC50", "setting": "Protein smoothened", "value": 180, "unit": "nM"}]}, {"smiles": "Cc1ccc2c(n1)[C@H]([C@@H](C)C(=O)Nc1ccc(Cl)c(-c3noc(C)n3)c1)CC[C@H]2C", "values": [{"measurement": "IC50", "setting": "Protein smoothened", "value": "> 1000", "unit": "nM"}]}, {"smiles": "O=S(=O)(NCCNC/C=C/c1ccc(Br)cc1)c1cccc2cnccc12", "values": [{"measurement": "inhibition", "setting": "LS174T", "value": "Active"}]}, {"smiles": "Cc1ccc2c(n1)[C@H]([C@@H](C)C(=O)Nc1ccc(Cl)c(-c3nc4ccccc4[nH]3)c1)CC[C@H]2C", "values": [{"measurement": "IC50", "setting": "Protein smoothened", "value": "45.9 to 46", "unit": "nM"}]}, {"smiles": "C[C@@H]1CC[C@@H]([C@@H](C)C(=O)Nc2ccc(Cl)c(-c3ccccn3)c2)[C@H]2CC(O)CC[C@H]21", "note": "(some centres not stated)", "values": [{"measurement": "IC50", "setting": "Protein smoothened", "value": "> 1000", "unit": "nM"}]}, {"smiles": "Cc1ccc2c(n1)[C@H]([C@@H](C)C(=O)Nc1ccc(Cl)c(-c3nnc(-c4ccnn4C)s3)c1)CC[C@H]2C", "values": [{"measurement": "IC50", "setting": "Protein smoothened", "value": 265, "unit": "nM"}]}]}
